From ChEMBL document CHEMBL5029176, “Targeting Oncogenic Src Homology 2 Domain-Containing Phosphatase 2 (SHP2) by Inhibiting Its Protein-Protein Interactions” (J Med Chem, 2021)
Calls of active or inactive are those of the source. The rule behind the calls is not given here. Where a SMILES comes first, the peptide text is derived from it.

Tests used:
Homo sapiens [1] = organism: Homo sapiens; test: Activation of human His-tagged SHP2 A27S mutant expressed in Escherichia coli (DE3) Rosetta2 competent cells using p-nitrophenyl phosphate as substrate at 10 uM measured after 30 mins
Outline: (§1)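 Recombinant full-length SHP2 (wild type or mutant), His-tagged, Ni-NTA then anion-exchange and gel-filtration purified; 20 pmol in 200 μL buffer with 20 mM p-nitrophenyl phosphate, basal or stimulated with bisphosphorylated BTAM peptide; 30 min at 30 °C; phosphate release read at 405 nm; three replicates.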

Danio rerio [2] = organism: Danio rerio; test: Reversal of Shp2a-D61G-induced phenotypic defect in Zebrafish at 5 uM by stereomicroscopic analysis; type: functional, organism-based
Outline: (§2)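 One-cell zebrafish embryos microinjected (~1 nL) with 120 ng/μL mRNA for GFP-2A-Shp2-D61G or wild-type Shp2, with or without peptide at final 0.3, 3 or 5 μM (assuming ~500 nL embryo volume); GFP-expressing embryos selected, imaged laterally at 11 hpf by stereomicroscope; ovality as long/short axis ratio; survival followed through development; non-injected embryos as control.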

Danio rerio [3] = organism: Danio rerio; test: Improvement in survival of wild type Shp2a-injected Zebrafish embryos at 3 uM after 11 hrs post fertilization by stereomicroscopic analysis; type: functional, organism-based; conditions: Embryo; outline: as §2
Homo sapiens [4] = organism: Homo sapiens; test: Activation of human His-tagged SHP2 F71I mutant expressed in Escherichia coli (DE3) Rosetta2 competent cells using p-nitrophenyl phosphate as substrate at 10 uM measured after 30 mins; outline: as §1
Danio rerio [5] = organism: Danio rerio; test: Reversal of Shp2a-D61G-induced gastrulation defect in Zebrafish assessed as reduction in major/minor axis ratios by stereomicroscopic analysis; type: functional, organism-based; conditions: dose 0.3-5 µM; outline: as §2
[6] = Stability in human serum assessed as degradation after 24 hrs by HPLC analysis; type: ADME, cell-free; conditions: read-out: Drug degradation
Outline: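 Peptide stock in DMSO (5 mg/mL), 20 μL added to 1 mL 25 mM HEPES pH 7.6 plus 250 μL human serum at 37 °C; aliquots taken over 24 h, quenched in ethanol on ice, centrifuged, supernatant analysed by HPLC and HPLC-MS; peptide-buffer-ethanol controls run in parallel.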

Homo sapiens [7] = organism: Homo sapiens; test: Activation of human His-tagged SHP2 E76V mutant expressed in Escherichia coli (DE3) Rosetta2 competent cells using p-nitrophenyl phosphate as substrate at 10 uM measured after 30 mins; outline: as §1
[8] = test system: T1, Tyrosine-protein phosphatase non-receptor type 11 (Homo sapiens), Q06124 [E76K]; test: Activation of human His-tagged SHP2 E76K mutant expressed in Escherichia coli (DE3) Rosetta2 competent cells using p-nitrophenyl phosphate as substrate at 10 uM measured after 30 mins; outline: as §1
T1 sequence (whole entry): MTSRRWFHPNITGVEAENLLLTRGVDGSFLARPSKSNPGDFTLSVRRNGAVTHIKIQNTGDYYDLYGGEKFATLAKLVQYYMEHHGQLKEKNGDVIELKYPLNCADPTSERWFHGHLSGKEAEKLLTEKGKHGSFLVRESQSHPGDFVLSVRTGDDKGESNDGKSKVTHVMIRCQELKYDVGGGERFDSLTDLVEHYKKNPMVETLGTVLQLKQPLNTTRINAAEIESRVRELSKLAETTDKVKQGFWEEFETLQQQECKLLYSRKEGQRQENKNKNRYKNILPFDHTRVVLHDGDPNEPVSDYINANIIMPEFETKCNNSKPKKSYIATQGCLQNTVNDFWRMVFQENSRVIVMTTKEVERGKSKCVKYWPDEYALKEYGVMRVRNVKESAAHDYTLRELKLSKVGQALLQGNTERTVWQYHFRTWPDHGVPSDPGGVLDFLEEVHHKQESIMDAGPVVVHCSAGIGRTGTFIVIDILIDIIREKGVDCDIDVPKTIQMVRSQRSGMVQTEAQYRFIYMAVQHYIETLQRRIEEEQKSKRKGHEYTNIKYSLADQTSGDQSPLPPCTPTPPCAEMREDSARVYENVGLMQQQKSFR

Homo sapiens [9] = organism: Homo sapiens; test: Activation of human His-tagged SHP2 D61H mutant expressed in Escherichia coli (DE3) Rosetta2 competent cells using p-nitrophenyl phosphate as substrate at 10 uM measured after 30 mins; outline: as §1
[10] = Stability in DMEM buffer after 3 days by HPLC analysis; type: physicochemical; conditions: 72 h, time 3 day
Outline: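 Same set-up as serum test but in DMEM, followed 72 h at 37 °C; monitored by HPLC with 5–50% B over 20 min.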

Danio rerio [11] = organism: Danio rerio; test: Induction of phenotypic defect in Zebrafish injected with wild type Shp2a at 3 uM measured after 11 hrs post fertilization by stereomicroscopic analysis; type: organism-based; conditions: in vivo
Outline: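 Wild-type Shp2 mRNA (120 ng/μL) co-injected with peptide at final 3 μM into one-cell zebrafish embryos; GFP-positive embryos imaged laterally at 11 hpf by stereomicroscope; shape scored as long/short axis ratio.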

Danio rerio [12] = organism: Danio rerio; test: Improvement in survival of Shp2a-D61G-injected Zebrafish embryos at 0.3 to 5 uM after 11 hrs post fertilization by stereomicroscopic analysis; type: functional, organism-based; conditions: Embryo, dose 0.3-5 µM; outline: as §2
[13] = Stability in human serum assessed as degradation after 3 hrs by HPLC analysis; type: ADME, cell-free; conditions: read-out: Drug degradation
Outline: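 Peptide DMSO stock (5 mg/mL) added to 25 mM HEPES pH 7.6 with human serum (1 mL buffer + 250 μL serum) at 37 °C; followed 24 h. Aliquots withdrawn at fixed intervals, quenched in absolute ethanol, 15 min on ice, centrifuged; supernatant analysed by HPLC and HPLC-MS. Peptide/buffer/ethanol samples run in parallel.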

Row | metabolised at 3 h [13] [%] | Structure (SMILES) | Activity (Homo sapiens [1]) | Activity (Danio rerio [2]) | Activity (Danio rerio [3]) | Activity (Homo sapiens [4]) | Activity (Danio rerio [5]) | metabolised at 24 h [6] [%] | Activity (Homo sapiens [7]) | Activity [8] | Activity (Homo sapiens [9]) | Stability [10] | Activity (Danio rerio [11]) | Activity (Danio rerio [12])
1 |  | CC[C@H](C)[C@H](NC(=O)[C@H](Cc1ccc(C(F)(F)P(=O)(O)O)cc1)NC(=O)[C@H](CC(N)=O)NC(=O)[C@H](CC(C)C)NC(=O)CNC(C)=O)C(=O)N[C@@H](CC(=O)O)C(=O)N[C@@H](CC(C)C)C(=O)N[C@@H](CC(=O)O)C(=O)N[C@@H](Cc1c[nH]c2ccccc12)C(N)=O | inactive | Active | inactive | inactive | Dose-Dependent Effect | < 50 | inactive | inactive | inactive | Stable | Non-Toxic | Dose-Dependent Effect
2 |  | CC[C@H](C)[C@H](NC(=O)[C@H](Cc1ccc(OP(=O)(O)O)cc1)NC(=O)[C@H](CC(N)=O)NC(=O)[C@H](CC(C)C)NC(C)=O)C(=O)N[C@@H](CC(=O)O)C(=O)N[C@@H](CC(C)C)C(=O)N[C@@H](CC(=O)O)C(=O)N[C@@H](Cc1c[nH]c2ccccc12)C(N)=O |  |  |  |  |  | < 50 |  |  |  |  |  | 
3 | 100 | CC[C@H](C)[C@H](NC(=O)[C@H](C)NC(=O)[C@H](CCCCN)NC(=O)CNC(=O)[C@H](Cc1ccc(O)cc1)NC(=O)[C@H](Cc1ccc(O)cc1)NC(=O)[C@H](CCCCN)NC(=O)[C@H](Cc1ccccc1)NC(=O)[C@@H](N)Cc1c[nH]c2ccccc12)C(=O)N[C@@H](Cc1ccc(O)cc1)C(=O)O (H-WFKYYGKAIY-OH) |  |  |  |  |  |  |  |  |  |  |  | 
